Experimental data as given in ChEMBL document CHEMBL1147968, “Novel lbeta-methylcarbapenems having cyclic sulfonamide moieties: synthesis and evaluation of in vitro antibacterial activity” (2007).
≈ marks a conversion by molar mass, not a printed value.

Tests used:
Escherichia coli [1] = assay: Antibacterial activity against Escherichia coli TEM after 18 to 24 hrs by agar dilution method; assay type: functional
Outline: (§1)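 MICs were determined by agar dilution on test agar. An overnight tryptosoy broth culture was diluted in the same broth to about 10⁶ cells/mL and spotted with an inoculating device onto agar containing serial twofold dilutions of compound. Plates were incubated at 37 °C for 18–20 h, and the MIC was the lowest concentration with no visible growth.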

Staphylococcus aureus [2] = assay: Antibacterial activity against Staphylococcus aureus giorgio after 18 to 24 hrs by agar dilution method; assay type: functional; outline: as §1
Proteus vulgaris = assay: Antibacterial activity against Proteus vulgaris 868 after 18 to 24 hrs by agar dilution method; assay type: functional; outline: as §1
Pseudomonas aeruginosa [3] = assay: Antibacterial activity against Pseudomonas aeruginosa 110/2 after 18 to 24 hrs by agar dilution method; assay type: functional; outline: as §1
Salmonella typhimurium = assay: Antibacterial activity against Salmonella Typhimurium after 18 to 24 hrs by agar dilution method; assay type: functional, Salmonella enterica subsp. enterica serovar Typhimurium; conditions: Salmonella enterica; outline: as §1
Pseudomonas aeruginosa [4] = assay: Antibacterial activity against Pseudomonas aeruginosa 880/2 after 18 to 24 hrs by agar dilution method; assay type: functional; outline: as §1
Acinetobacter baumannii = assay: Antibacterial activity against Acinetobacter baumannii 2289 after 18 to 24 hrs by agar dilution method; assay type: functional; outline: as §1
Serratia marcescens [5] = assay: Antibacterial activity against Serratia marcescens 370 after 18 to 24 hrs by agar dilution method; assay type: functional; outline: as §1
Proteus mirabilis [6] = assay: Antibacterial activity against Proteus mirabilis 112/3 after 18 to 24 hrs by agar dilution method; assay type: functional; outline: as §1
Priestia megaterium = assay: Antibacterial activity against Bacillus megaterium after 18 to 24 hrs by agar dilution method; assay type: functional; outline: as §1
Salmonella paratyphi = assay: Antibacterial activity against Salmonella paratyphi A after 18 to 24 hrs by agar dilution method; assay type: functional, Salmonella enterica subsp. enterica serovar Paratyphi A; conditions: Salmonella enterica
Outline: (§2)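 Agar dilution on test agar with serial twofold dilutions of compound. Overnight tryptosoy broth cultures diluted in the same broth to about 10⁶ cells/mL, then applied with an inoculating device. Plates incubated at 37 °C for 18–20 h.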

Citrobacter freundii = assay: Antibacterial activity against Citrobacter freundii 323 after 18 to 24 hrs by agar dilution method; assay type: functional; outline: as §1
[7] = tested on: Corynebacterium diphtheriae; assay: Antibacterial activity against Corynebacterium diphtheriae after 18 to 24 hrs by agar dilution method; assay type: functional; outline: as §1
Escherichia coli [8] = assay: Antibacterial activity against Escherichia coli 086 after 18 to 24 hrs by agar dilution method; assay type: functional; outline: as §1
Burkholderia cepacia = assay: Antibacterial activity against Pseudomonas cepacia after 18 to 24 hrs by agar dilution method; assay type: functional; outline: as §1
Streptococcus agalactiae [9] = assay: Antibacterial activity against Streptococcus agalactiae 32 after 18 to 24 hrs by agar dilution method; assay type: functional; outline: as §1
Serratia marcescens [10] = assay: Antibacterial activity against Serratia marcescens 3349 after 18 to 24 hrs by agar dilution method; assay type: functional; outline: as §1
Escherichia coli [11] = assay: Antibacterial activity against Escherichia coli 0126 after 18 to 24 hrs by agar dilution method; assay type: functional; outline: as §1
Haemophilus influenzae = assay: Antibacterial activity against Haemophilus influenzae 1210 after 18 to 24 hrs by agar dilution method; assay type: functional; outline: as §1
Staphylococcus aureus [12] = assay: Antibacterial activity against Staphylococcus aureus 503 after 18 to 24 hrs by agar dilution method; assay type: functional; outline: as §1
Escherichia coli [13] = assay: Antibacterial activity against Escherichia coli 0114 after 18 to 24 hrs by agar dilution method; assay type: functional; outline: as §1
Enterobacter cloacae [14] = assay: Antibacterial activity against Enterobacter cloacae 417 after 18 to 24 hrs by agar dilution method; assay type: functional; outline: as §1
Providencia rettgeri [15] = assay: Antibacterial activity against Proteus rettgeri 937 after 18 to 24 hrs by agar dilution method; assay type: functional; outline: as §1
Trueperella pyogenes = assay: Antibacterial activity against Corynebacterium pyogenes after 18 to 24 hrs by agar dilution method; assay type: functional; outline: as §1
Pseudomonas aeruginosa [16] = assay: Antibacterial activity against Pseudomonas aeruginosa 77/2 after 18 to 24 hrs by agar dilution method; assay type: functional; outline: as §1
Escherichia coli [17] = assay: Antibacterial activity against Escherichia coli 04 after 18 to 24 hrs by agar dilution method; assay type: functional; outline: as §1
[18] = Antibacterial activity against Salmonella oranienburg after 18 to 24 hrs by agar dilution method; assay type: functional, Salmonella enterica subsp. enterica serovar Oranienburg; conditions: Salmonella enterica; outline: as §1
Pseudomonas aeruginosa [19] = assay: Antibacterial activity against Pseudomonas aeruginosa 5455 after 18 to 24 hrs by agar dilution method; assay type: functional; outline: as §1
Staphylococcus aureus [20] = assay: Antibacterial activity against Staphylococcus aureus 209P after 18 to 24 hrs by agar dilution method; assay type: functional; outline: as §1
Escherichia coli [21] = assay: Antibacterial activity against Escherichia coli 1507 after 18 to 24 hrs by agar dilution method; assay type: functional; outline: as §1
Pseudomonas aeruginosa [22] = assay: Antibacterial activity against Pseudomonas aeruginosa 9027 after 18 to 24 hrs by agar dilution method; assay type: functional; outline: as §1
Serratia marcescens [23] = assay: Antibacterial activity against Serratia marcescens 6093 after 18 to 24 hrs by agar dilution method; assay type: functional; outline: as §1
[24] = Antibacterial activity against Salmonella give after 18 to 24 hrs by agar dilution method; assay type: functional, Salmonella enterica subsp. enterica serovar Give; conditions: Salmonella enterica; outline: as §1
Enterococcus durans = assay: Antibacterial activity against Streptococcus durans D after 18 to 24 hrs by agar dilution method; assay type: functional; outline: as §1
Providencia rettgeri [25] = assay: Antibacterial activity against Proteus rettgeri 936 after 18 to 24 hrs by agar dilution method; assay type: functional; outline: as §1
Enterococcus faecalis = assay: Antibacterial activity against Enterococcus faecalis 2347 after 18 to 24 hrs by agar dilution method; assay type: functional; outline: as §1
Proteus mirabilis [26] = assay: Antibacterial activity against Proteus mirabilis 174/3 after 18 to 24 hrs by agar dilution method; assay type: functional; outline: as §1
Salmonella = assay: Antibacterial activity against Salmonella orion after 18 to 24 hrs by agar dilution method; assay type: functional; outline: as §1
Klebsiella pneumoniae [27] = assay: Antibacterial activity against Klebsiella pneumoniae 523 after 18 to 24 hrs by agar dilution method; assay type: functional; outline: as §1
Streptococcus agalactiae [28] = assay: Antibacterial activity against Streptococcus agalactiae B after 18 to 24 hrs by agar dilution method; assay type: functional; outline: as §1
Escherichia coli [29] = assay: Antibacterial activity against Escherichia coli V6311/65 after 18 to 24 hrs by agar dilution method; assay type: functional; outline: as §1
Micrococcus luteus = assay: Antibacterial activity against Micrococcus luteus ATCC 9341 after 18 to 24 hrs by agar dilution method; assay type: functional; outline: as §1
Streptococcus pyogenes = assay: Antibacterial activity against Streptococcus pyogenes 9889 after 18 to 24 hrs by agar dilution method; assay type: functional
Outline: (§3)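 Agar dilution on test agar holding serial twofold dilutions of compound. Overnight tryptosoy broth cultures were diluted in the same broth to about 10⁶ cells/mL and spotted with an inoculating device. Plates were incubated at 37 °C for 18–20 h.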

Enterococcus faecium = assay: Antibacterial activity against Streptococcus faecium 77A after 18 to 24 hrs by agar dilution method; assay type: functional; outline: as §1
Serratia marcescens [30] = assay: Antibacterial activity against Serratia marcescens 14273 after 18 to 24 hrs by agar dilution method; assay type: functional; outline: as §1
Salmonella typhi = assay: Antibacterial activity against Salmonella typhi after 18 to 24 hrs by agar dilution method; assay type: functional, Salmonella enterica subsp. enterica serovar Typhi; conditions: Salmonella enterica; outline: as §2
Streptococcus pneumoniae = assay: Antibacterial activity against Streptococcus pneumoniae 0025 after 18 to 24 hrs by agar dilution method; assay type: functional; outline: as §1
Enterobacter cloacae [31] = assay: Antibacterial activity against Enterobacter cloacae 34 after 18 to 24 hrs by agar dilution method; assay type: functional; outline: as §1
Bacillus subtilis = assay: Antibacterial activity against Bacillus subtilis ATCC 6633 after 18 to 24 hrs by agar dilution method; assay type: functional; outline: as §1
Staphylococcus = assay: Antibacterial activity against coagulase negative Staphylococcus after 18 to 24 hrs by agar dilution method; assay type: functional; outline: as §3
Pasteurella multocida = assay: Antibacterial activity against Pasteurella multocida after 18 to 24 hrs by agar dilution method; assay type: functional; outline: as §1
Klebsiella pneumoniae [32] = assay: Antibacterial activity against Klebsiella pneumoniae 477 after 18 to 24 hrs by agar dilution method; assay type: functional; outline: as §1
Staphylococcus aureus [33] = assay: Antibacterial activity against Staphylococcus aureus 1218 after 18 to 24 hrs by agar dilution method; assay type: functional; outline: as §1
Enterobacter cloacae [34] = assay: Antibacterial activity against Enterobacter cloacae after 18 to 24 hrs by agar dilution method; assay type: functional; outline: as §1

C[C@@H](O)[C@H]1C(=O)N2C(C(=O)O)=C(SCCNC=N)C[C@H]12 [IMIPENEM ANHYDROUS]
MIC (Escherichia coli [1]): 0.2 µg/mL (≈ 0.668 µM)
MIC (Staphylococcus aureus [2]): 0.02 µg/mL (≈ 0.0668 µM)
MIC (Proteus vulgaris): 0.1 µg/mL (≈ 0.334 µM)
MIC (Pseudomonas aeruginosa [3]): 0.8 µg/mL (≈ 2.67 µM)
MIC (Salmonella typhimurium): 0.4 µg/mL (≈ 1.34 µM)
MIC (Pseudomonas aeruginosa [4]): 0.8 µg/mL (≈ 2.67 µM)
MIC (Acinetobacter baumannii): 12.5 µg/mL (≈ 41.8 µM)
MIC (Serratia marcescens [5]): 0.2 µg/mL (≈ 0.668 µM)
MIC (Proteus mirabilis [6]): 0.2 µg/mL (≈ 0.668 µM)
MIC (Priestia megaterium): 0.03 µg/mL (≈ 0.1 µM)
MIC (Salmonella paratyphi): 0.1 µg/mL (≈ 0.334 µM)
MIC (Citrobacter freundii): 0.391 µg/mL (≈ 1.31 µM)
MIC [7]: < 0.01 µg/mL
MIC (Escherichia coli [8]): 0.1 µg/mL (≈ 0.334 µM)
MIC (Burkholderia cepacia): 0.8 µg/mL (≈ 2.67 µM)
MIC (Streptococcus agalactiae [9]): 0.01 µg/mL (≈ 0.0334 µM)
MIC (Serratia marcescens [10]): 0.781 µg/mL (≈ 2.61 µM)
MIC (Escherichia coli [11]): 0.1 µg/mL (≈ 0.334 µM)
MIC (Haemophilus influenzae): 6.25 µg/mL (≈ 20.9 µM)
MIC (Staphylococcus aureus [12]): < 0.01 µg/mL
MIC (Escherichia coli [13]): 0.1 µg/mL (≈ 0.334 µM)
MIC (Enterobacter cloacae [14]): 0.1 µg/mL (≈ 0.334 µM)
MIC (Providencia rettgeri [15]): 0.2 µg/mL (≈ 0.668 µM)
MIC (Trueperella pyogenes): 0.01 µg/mL (≈ 0.0334 µM)
MIC (Pseudomonas aeruginosa [16]): 0.8 µg/mL (≈ 2.67 µM)
MIC (Escherichia coli [17]): 0.195 µg/mL (≈ 0.651 µM)
MIC [18]: 0.4 µg/mL (≈ 1.34 µM)
MIC (Pseudomonas aeruginosa [19]): 3.12 µg/mL (≈ 10.4 µM)
MIC (Staphylococcus aureus [20]): 0.01 µg/mL (≈ 0.0334 µM)
MIC (Escherichia coli [21]): 0.1 µg/mL (≈ 0.334 µM)
MIC (Pseudomonas aeruginosa [22]): 0.8 µg/mL (≈ 2.67 µM)
MIC (Serratia marcescens [23]): 0.4 µg/mL (≈ 1.34 µM)
MIC [24]: 0.2 µg/mL (≈ 0.668 µM)
MIC (Enterococcus durans): 0.1 µg/mL (≈ 0.334 µM)
MIC (Providencia rettgeri [25]): 0.2 µg/mL (≈ 0.668 µM)
MIC (Enterococcus faecalis): 1.56 µg/mL (≈ 5.22 µM)
MIC (Proteus mirabilis [26]): 0.1 µg/mL (≈ 0.334 µM)
MIC (Salmonella): 0.2 µg/mL (≈ 0.668 µM)
MIC (Klebsiella pneumoniae [27]): 0.781 µg/mL (≈ 2.61 µM)
MIC (Streptococcus agalactiae [28]): 0.01 µg/mL (≈ 0.0334 µM)
MIC (Escherichia coli [29]): 0.05 µg/mL (≈ 0.167 µM)
MIC (Micrococcus luteus): 0.01 µg/mL (≈ 0.0334 µM)
MIC (Streptococcus pyogenes): < 0.01 µg/mL
MIC (Enterococcus faecium): < 0.01 µg/mL
MIC (Serratia marcescens [30]): 0.8 µg/mL (≈ 2.67 µM)
MIC (Salmonella typhi): 0.05 µg/mL (≈ 0.167 µM)
MIC (Streptococcus pneumoniae): < 0.01 µg/mL
MIC (Enterobacter cloacae [31]): 0.781 µg/mL (≈ 2.61 µM)
MIC (Bacillus subtilis): 0.03 µg/mL (≈ 0.1 µM)
MIC (Staphylococcus): 0.025 µg/mL (≈ 0.0835 µM)
MIC (Pasteurella multocida): < 0.01 µg/mL
MIC (Klebsiella pneumoniae [32]): 0.2 µg/mL (≈ 0.668 µM)
MIC (Staphylococcus aureus [33]): 1.56 µg/mL (≈ 5.21 µM)
MIC (Enterobacter cloacae [34]): 0.1 µg/mL (≈ 0.334 µM)
